A short description of data set [1]: Cmax in CD1 mouse plasma at 562 umol/kg, ip. The format is ADME, organism-based. Also on record: dose 562 umol/kg, route intraperitoneal. The method, boiled down:
(§1)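 Single i.p. dose to homozygous nude CD-1 Foxn1nu mice, at 75 or 100% of MTD (MTD set by 1.33-fold dose steps; highest dose without death, >15% weight loss or severe morbidity in any of six mice). Total drug measured in plasma by HPLC. AUC, Cmax and terminal t½ derived noncompartmentally. Measured levels taken as free drug.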

For data set [2], the system named is HT-29. Put plainly: Cell viability in anoxic HT29 cells assessed as drug level providing 10% surviving fraction by clonogenic assay. Type of data set: cell-based. The following applies: human.
Data set [3] deals with HT-29. Briefly: Ratio of IC50 for HT29 cells in aerobic condition to IC50 for HT29 cells in hypoxic condition after 4 hrs. Type of data set: functional, Homo sapiens. The method, boiled down: (§2)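 Aerobic and anoxic (H2/Pd chamber) IC50s measured in the same experiment after 4 h exposure, HT29 or SiHa cells. Ratio computed as aerobic IC50/anoxic IC50.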
A short description of data set [4]: AUC (0 to infinity) in CD1 mouse plasma at 562 umol/kg, ip. The format is ADME, organism-based. Also on record: dose 562 umol/kg, time infinity, route intraperitoneal. Put shortly:
as §1

A short description of data set [5]: Toxicity in ip dosed CD1 mouse. The format is organism-based. The following applies: in vivo. The method, boiled down: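 Single i.p. doses given to homozygous nude CD-1 Foxn1nu mice, with the vehicle formulated per compound. Doses escalated in 1.33-fold increments. MTD was defined as the highest dose causing no mortality, no body weight loss >15% and no other severe morbidity in any of six mice.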

The test system of data set [6] is SiHa. Put plainly: Cytotoxicity against SiHa cells under hypoxic condition after 4 hrs. The following applies: Homo sapiens. Type of data set: functional, cell-based. Put shortly: (§3)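 HT29 or SiHa cells exposed to drug for 4 h in 96-well plates under anoxia (H2/Pd anaerobic chamber). IC50 determined.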
The subject of data set [7] is SiHa. Briefly: Ratio of IC50 for SiHa cells in aerobic condition to IC50 for SiHa cells in hypoxic condition after 4 hrs. The format is functional, Homo sapiens. Put shortly: as §2
Data set [8] deals with HT-29. Briefly: Drug penetration in anoxic HT29 cells assessed as penetration half distance. Type of data set: ADME, cell-based. The following applies: human.
Data set [9] has as its system HT-29. Put plainly: Diffusion coefficient, D in aerobic HT29 multicellular layers. Type of data set: ADME, cell-based. As to conditions: human. The method, boiled down:
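Drug flux measured through HT29 multicellular layers on Teflon support membranes under 95% O2 at 37 °C, 50 µM initial donor concentration. Donor and receiver levels fitted with a diffusion model. Layer thickness estimated from flux of internal standard urea.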

The nature of data set [10]: Terminal half life in CD1 mouse plasma at 562 umol/kg, ip. The format is ADME, organism-based. The method, boiled down:
as §1

For data set [11], the system named is HT-29. Put plainly: Antitumor activity against HT29 tumor inoculated in CD1 nude mouse at 562 umol/kg, ip relative to control. Type of data set: functional, Homo sapiens.
The test system of data set [12] is HT-29. Briefly: Cytotoxicity against HT29 cells under hypoxic condition after 4 hrs. The format is functional, cell-based. As to conditions: Homo sapiens, HT-29, 4 h. Put shortly:
as §3

Data set [13] relates to HT-29. Put plainly: Antitumor activity against HT29 tumor inoculated in CD1 nude mouse at 562 umol/kg, ip administered 5 mins after gamma irradiation by excision assay relative to radiation alone. The format is functional, Homo sapiens. Put shortly: (§4)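 HT29 xenografts in nude CD-1 mice received 20 Gy γ radiation, then a single i.p. drug dose 5 min later, at 100% or 75% of MTD. Tumors excised 18 h afterwards, dissociated to single cells and plated for clonogens/g tumor. Hypoxic cell kill = log(clonogens/g, radiation only) − log(clonogens/g, radiation + drug).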

A short description of data set [14]: Terminal half life in CD1 mouse plasma at 421 umol/kg, ip. Type of data set: ADME, organism-based. Put shortly:
as §1

A short description of data set [15]: Cmax in CD1 mouse plasma at 421 umol/kg, ip. Also on record: dose 421 umol/kg, route intraperitoneal. The format is ADME, organism-based. The method, boiled down: as §1
Data set [16] can be described thus: AUC (0 to infinity) in CD1 mouse plasma at 421 umol/kg, ip. The format is ADME, organism-based. Also on record: dose 421 umol/kg, time infinity, route intraperitoneal. Put shortly: as §1
Data set [17] concerns HT-29. Briefly: Antitumor activity against HT29 tumor inoculated in CD1 nude mouse at 421 umol/kg, ip relative to control. Type of data set: functional, Homo sapiens.
Data set [18] deals with HT-29. Briefly: Antitumor activity against HT29 tumor inoculated in CD1 nude mouse at 421 umol/kg, ip administered 5 mins after gamma irradiation by excision assay relative to radiation alone. Type of data set: functional, Homo sapiens. The method, boiled down:
as §4

A short description of data set [19]: AUC (0 to infinity) in CD1 mouse plasma at 133 umol/kg, ip. Also on record: dose 133 umol/kg, route intraperitoneal, time infinity. The format is ADME, organism-based. Put shortly:
as §1

A short description of data set [20]: Terminal half life in CD1 mouse plasma at 133 umol/kg, ip. Type of data set: ADME, organism-based. Put shortly:
as §1

Data set [21] is described as follows: Cmax in CD1 mouse plasma at 133 umol/kg, ip. Type of data set: ADME, organism-based. Also on record: dose 133 umol/kg, route intraperitoneal. The method, boiled down: as §1
A short description of data set [22]: Cmax in CD1 mouse plasma at 316 umol/kg, ip. Type of data set: ADME, organism-based. Also on record: dose 316 umol/kg, route intraperitoneal. Put shortly:
as §1

Data set [23] is described as follows: Terminal half life in CD1 mouse plasma at 316 umol/kg, ip. The format is ADME, organism-based. The method, boiled down: as §1
Data set [24] in a line: AUC (0 to infinity) in CD1 mouse plasma at 316 umol/kg, ip. The format is ADME, organism-based. Also on record: dose 316 umol/kg, time infinity, route intraperitoneal. The method, boiled down:
as §1

The test system of data set [25] is HT-29. Briefly: Antitumor activity against HT29 tumor inoculated in CD1 nude mouse at 316 umol/kg, ip administered 5 mins after gamma irradiation by excision assay relative to radiation alone. The format is functional, Homo sapiens. The method, boiled down: as §4
Data set [26] is described as follows: Cmax in CD1 mouse plasma at 750 umol/kg, ip. Also on record: dose 750 umol/kg, route intraperitoneal. Type of data set: ADME, organism-based. Put shortly: as §1
Data set [27] deals with HT-29. Briefly: Antitumor activity against HT29 tumor inoculated in CD1 nude mouse at 1000 umol/kg, ip relative to control.
For data set [28], the system named is HT-29. Briefly: Antitumor activity against HT29 tumor inoculated in CD1 nude mouse at 750 umol/kg, ip administered 5 mins after gamma irradiation by excision assay relative to radiation alone. Type of data set: functional, Homo sapiens. The method, boiled down: as §4
A short description of data set [29]: AUC (0 to infinity) in CD1 mouse plasma at 750 umol/kg, ip. The format is ADME, organism-based. Also on record: dose 750 umol/kg, time infinity, route intraperitoneal. Put shortly: as §1
The nature of data set [30]: Terminal half life in CD1 mouse plasma at 750 umol/kg, ip. The format is ADME, organism-based. The method, boiled down:
as §1

SMILES strings stand for the structures.

As a reminder, the Cmax is the maximum level reached in the sampled fluid or tissue. What is called AUC(0-inf) is total exposure, with the tail of the curve extrapolated. In general, IC50 refers to the concentration at which inhibition is half-maximal. Higher therefore signals lower potency. Broadly, the half-life is the time in which the quantity being followed falls by half. Lower therefore signals fast loss.

Consider `CCc1n[n+]([O-])c2ccccc2[n+]1[O-]`, for which the peak level in data set [1] (Cmax) was 271 µM. Besides, the Activity worked out at 19.7 µM·h in data set [2], 0.11% in [11] and 0.89% in data set [13]. Moreover, the “Ratio IC50” value is given as 54 in data set [3] and 84 in data set [7]. The compound also had an AUC(0-inf) in data set [4] of 146 µM·h. For the same compound, the MTD in data set [5] came to 562 µmol/kg. In addition, the figures for the IC50 in data set [6] and in [12] were 5900 nM and 6.8 µM, respectively. Further, the Penetration half distance in data set [8] was determined as 63 µm. Further, the D in data set [9] is reported as 26.12 10^-7cm2/sec. The half-life in data set [10] is 11.2 min.
Consider `CCc1n[n+]([O-])c2ccc(OCCN(C)C)cc2[n+]1[O-]`, for which the half-life in data set [14] is 32.2 min. In [15], the highest concentration (Cmax) was found to be 55.5 µM. The results for the Activity in data set [2], in data set [17] and in [18] were 5.1 µM·h, 0.23% and 0.88%, respectively. Besides, the AUC(0-inf) in data set [16] was 55.7 µM·h. Moreover, the entries for the “Ratio IC50” value in data set [3] and in [7] were 307 and 374, respectively. Moreover, the MTD in data set [5] worked out at 562 µmol/kg. Moreover, the values for the IC50 in data set [6] and in [12] were 800 nM and 1.3 µM, respectively. The Penetration half distance in data set [8] was 34 µm.
`CCc1n[n+]([O-])c2ccc(OC)cc2[n+]1[O-]`: the maximum concentration (Cmax) in data set [1] came to 71.5 µM. In addition, the Activity in data set [2] was found to be 69.9 µM·h; in data set [13], 0.76%. In addition, the “Ratio IC50” value stood at 73 in data set [3] and 175 in data set [7]. Moreover, the area under the curve AUC(0-inf) in [4] was 138 µM·h. Also, the MTD in data set [5] was 750 µmol/kg. The results for the IC50 in [6] and in data set [12] were 6800 nM and 16.8 µM, respectively. The Penetration half distance in data set [8] amounted to 34 µm.
`CCc1n[n+]([O-])c2ccc(OCCN3CCCCC3)cc2[n+]1[O-]` had an area under the curve AUC(0-inf) in [19] of 7.75 µM·h. For the same compound, the Activity in [2] was found to be 6.8 µM·h. The figures for the “Ratio IC50” value in data set [3] and in data set [7] were 254 and 302, respectively. Moreover, the MTD in data set [5] came to 178 µmol/kg. In addition, the IC50 in data set [6] was determined as 1000 nM; in [12], 1.5 µM. In addition, the Penetration half distance in [8] amounted to 34 µm. In data set [20], this compound gave a half-life of 25 min. This compound also yielded a Cmax in [21] of 9.8 µM.
In data set [14], `COCCc1n[n+]([O-])c2ccccc2[n+]1[O-]` had a half-life of 18 min. In data set [15], this compound returned a Cmax of 176 µM. Also, the Activity in [2] was determined as 21.3 µM·h; in data set [17], 0.3%; in data set [18], 0.8%. For the same compound, in [16], the AUC(0-inf) is 113 µM·h. Also, the “Ratio IC50” value was 49 in data set [3] and 61 in data set [7]. Moreover, the MTD in data set [5] is 421 µmol/kg. The IC50 in data set [6] was 1600 nM; in [12], 3.5 µM. In addition, in data set [8], the Penetration half distance is 34 µm. The D in [9] is recorded as 20.89 10^-7cm2/sec.
In [22], `CCc1n[n+]([O-])c2cc(OCCCN3CCOCC3)ccc2[n+]1[O-]` had a Cmax of 30.1 µM. Also, the Activity in data set [2] was found to be 7.1 µM·h; in data set [25] it was 0.98%. Further, the “Ratio IC50” value in data set [3] worked out at 147; in data set [7], 181. This compound also gave an MTD in data set [5] of 421 µmol/kg. Besides, the IC50 in data set [6] was found to be 1300 nM; in data set [12], 3 µM. The same compound registered a half-life in data set [23] of 36 min. The Penetration half distance in data set [8] worked out at 34 µm. The same compound gave an AUC(0-inf) in [24] of 33 µM·h.
With `CCc1n[n+]([O-])c2ccc(OCCCN3CCOCC3)cc2[n+]1[O-]`, the Activity came out at 38.6 µM·h in data set [2], 0.14% in [27], 1.66% in data set [28] and 64 µM in data set [8]. The “Ratio IC50” value in data set [3] is on record as 153; in [7] it was 217. In [5], this compound yielded an MTD of 1000 µmol/kg. Besides, the IC50 was found to be 4300 nM in data set [6] and 6.8 µM in data set [12]. The same compound gave a Cmax in data set [26] of 150 µM. In addition, the D in data set [9] is recorded as 7.48 10^-7cm2/sec. In data set [29], the AUC(0-inf) was 162 µM·h. Moreover, in [30], the half-life is 34.8 min.

Source of the values: ChEMBL document CHEMBL1138360, “Hypoxia-selective 3-alkyl 1,2,4-benzotriazine 1,4-dioxides: the influence of hydrogen bond donors on extravascular transport and antitumor activity” (J Med Chem, 2007).
